# Screens deposited in PubChem by NMMLSC.
# Only some compounds are listed: those with a hit (about 2.5% of all), similar ones and a draw of the others.
# Efflux pump inh: inhibitors of Candida efflux pumps in yeast, primary screen, S. cerevisiae, Nile Red, multiplex | S. cerevisiae Candida pump triplex | inhibition, % at 10 µM | 330,000 compounds, 0.44% hits | AID 485275, 2010;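 active = plate passing quality check with inhibition over a set limit, or well fluorescence over plate mean plus 4 SD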;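 also: Nile Red retained in pooled yeast measured as flow cytometry median fluorescence; 0% = buffer negative control and 100% = Enniatin B positive control; higher means more Nile Red kept so more efflux inhibition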
# MEKK3 PB1 HTS: modulators of MEKK3-MEK5 PB1 binding, primary screen, biochemical, wildtype MEKK3, multiplex bead flow cytometry, Alexa488-MEK5 | Mitogen-activated protein kinase kinase kinase 3 (Homo sapiens), Q99759 | bead-based flow cytometry, Alexa488-MEK5 binding to MEKK3; actives lie on both sides; 0 = blocked by unlabeled MEK5, 100 = vehicle | binding response (% of control), % at 10 µM | 290,000 compounds, 1.4% hits;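 active = binding response more than 3 SD above or below the average of its plate-row segment, actives on both sides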;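 also: Alexa488 bead fluorescence after subtracting the streptavidin-only scavenger bead signal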
# ABCG2 block: ABCG2 efflux pump inhibitors, primary screen, multiplex with ABCB1, IgMXP3 cells, flow cytometry. inhibition, % at 6.6 µM. JC-1 efflux. Broad substrate specificity ATP-binding cassette transporter ABCG2 (Homo sapiens), Q9UNQ0. AID 1325, 2008. 190,000 compounds, 0.1% hits;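 active = inhibition above 80%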;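 also: 0% = DMSO and 100% = nicardipine control wells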
# Target sequence (Q9UNQ0 whole entry, looked up): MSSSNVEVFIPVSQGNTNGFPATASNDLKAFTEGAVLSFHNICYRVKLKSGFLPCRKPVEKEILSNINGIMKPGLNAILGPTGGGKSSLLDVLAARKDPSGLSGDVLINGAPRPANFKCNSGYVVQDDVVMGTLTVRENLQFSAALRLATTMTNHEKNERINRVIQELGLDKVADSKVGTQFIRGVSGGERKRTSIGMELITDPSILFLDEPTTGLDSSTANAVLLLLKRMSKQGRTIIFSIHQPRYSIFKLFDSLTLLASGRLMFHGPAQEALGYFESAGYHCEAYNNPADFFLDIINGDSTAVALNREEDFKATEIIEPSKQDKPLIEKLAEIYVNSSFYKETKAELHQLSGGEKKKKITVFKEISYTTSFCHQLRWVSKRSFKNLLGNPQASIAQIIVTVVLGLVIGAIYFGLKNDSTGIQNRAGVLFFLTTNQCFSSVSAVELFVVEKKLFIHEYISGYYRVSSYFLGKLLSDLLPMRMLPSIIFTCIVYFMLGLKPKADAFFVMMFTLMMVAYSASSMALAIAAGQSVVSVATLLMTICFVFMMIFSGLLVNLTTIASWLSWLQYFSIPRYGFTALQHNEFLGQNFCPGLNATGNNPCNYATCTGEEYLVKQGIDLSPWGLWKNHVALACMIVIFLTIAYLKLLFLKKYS
#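 Times: 10 min at 25 °C | Test system: Two drug-resistant human cell lines, ABCG2 and ABCB1 | Quantity: 3 million cells/mL final, two lines in 1:1 ratio | Signal: Flow cytometry, 530 nm JC-1 signal | Dosing: Compound at 6.6 µM | Controls: Nicardipine and DMSO wells | Reagent: JC-1 as fluorescent efflux pump substrate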
# MEKK2mut PB1 HTS: MEK5 binding signal on mutant MEKK2 PB1, primary screen, biochemical, multiplex bead flow cytometry, Alexa488-MEK5; Alexa488-MEK5 binding to MEKK2 mutant; 290,000 compounds, 0.35% hits; percent response, % at 10 µM; in the data active = percent response above about 24%, passing the limit was not always enough
# MEKK2 WT-MEK5: modulators of MEK5 binding to wildtype MEKK2, primary screen, biochemical, multiplex bead flow cytometry, Alexa488-MEK5. 290,000 compounds, 1.1% hits. Alexa488-MEK5 binding to MEKK2 WT; actives lie on both sides. binding response (% of control), % at 10 µM. AID 1531, 2009; in the data active = binding response below about 67% or above about 130%
# ABCB1 inh: ABCB1 efflux pump inhibitors, primary screen, cell-based, multiplex, flow cytometry, ABCG2 counter-screen | ATP-dependent translocase ABCB1 (Homo sapiens), P08183 | CCRF-Adr cells, JC-1 efflux | inhibition, % at 6.6 µM | 190,000 compounds, 0.067% hits; in the data active = inhibition above about 40%;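 also: 0% = vehicle and 100% = reference inhibitor; higher value means more JC-1 retained so stronger ABCB1 efflux block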
# MEKK2wt confirm: modulators of MEK5 binding to wildtype MEKK2, confirmation, biochemical, single concentration, multiplex bead flow cytometry | shares compounds with MEKK3 PB1 HTS | Alexa488-MEK5 binding to MEKK2 WT; actives lie on both sides | binding response (% of control), % at 10 µM | 5,900 compounds, 2.4% hits | AID 1892, 2009; in the data active = binding response below about 16% or above about 210%; inactive = in between
# MEKK2mut confirm: mutant MEKK2 PB1-MEK5 binding signal retest – biochemical, single concentration, multiplex bead flow cytometry, confirmation | shares compounds with MEKK3 PB1 HTS | Alexa488-MEK5 binding to MEKK2 mutant | percent response, % at 10 µM | 5,900 compounds, 2% hits; in the data active = percent response mostly above about 71%, no sharp cut-off; inactive = mostly below about 38%;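 also: higher means compound restores mutant binding toward wildtype level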
# MEKK3-MEK5 inh: MEKK3 wild-type PB1 binding to MEK5, inhibitors, confirmation, biochemical, bead multiplex flow cytometry, single concentration, wildtype | shares compounds with MEKK3 PB1 HTS | Alexa488-MEK5 binding to MEKK3; stronger effect = lower value | binding response (% of control), % at 10 µM | 5,900 compounds, 1.8% hits | AID 1894, 2009;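 active = binding response below 72% of control, or above a set upper limit, though filed actives all read lower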;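 also: 100% = DMSO only wells and 0% = binding blocked by excess unlabeled MEK5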
# Cmpd fluor yeast: compound fluorescence in yeast efflux pump counter-screen | shares compounds with Efflux pump inh | S. cerevisiae AD/pABC3, flow cytometry | fluorescence ratio to DMSO, % at 10 µM | 1,700 compounds, 4% hits;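 active = fluorescence ratio to DMSO above its plate's cutoff, the plate mean ratio plus 5 SD, cut at about 210% in these data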;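 also: unstained yeast with no Nile Red so the signal is compound autofluorescence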
# Mdr1 pump inh: inhibitors of Candida albicans Mdr1 efflux, confirmation, flow cytometry, singleplex, Cherry Pick1 set. inhibition, % at 10 µM. AID 588518, 2011. shares compounds with Efflux pump inh. S. cerevisiae AD/CaMDR1, Nile Red efflux. 1,700 compounds, 1% hits; in the data active = inhibition above about 26%;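 also: 0% = DMSO vehicle and 100% = reference inhibitor; higher means more Nile Red retained so more efflux inhibition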
# Cdr2 pump inh: inhibitors of Candida albicans Cdr2 efflux pump, confirmation, S. cerevisiae AD/CaCDR2, flow cytometry, cherry pick 1, singleplex; AID 588520, 2011; 1,700 compounds, 4% hits; Nile Red retention; shares compounds with Efflux pump inh; Nile Red retention ratio vs DMSO, % at 10 µM; in the data active = Nile Red retention ratio vs DMSO above about 190%;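 also: higher ratio means more blocking of Cdr2 efflux of the dye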
# Cdr1 pump inh: inhibitors of Candida albicans Cdr1 efflux pump, confirmation, S. cerevisiae AD/CaCDR1, flow cytometry, cherry pick 1, singleplex; shares compounds with Efflux pump inh; inhibition, % at 10 µM; Nile Red efflux; AID 588522, 2011; 1,700 compounds, 1% hits;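 active = inhibition above the screen-wide mean plus twice its standard deviation, cut at about 32% in these data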
# * = called active by the depositor; / = not tested or not shown; + = active, no number; ! = repeats disagree; [ ] = dose if it differs, or a comment.
SMILES,Efflux pump inh,MEKK3 PB1 HTS,ABCG2 block,MEKK2mut PB1 HTS,MEKK2 WT-MEK5,ABCB1 inh,MEKK2wt confirm,MEKK2mut confirm,MEKK3-MEK5 inh,Cmpd fluor yeast,Mdr1 pump inh,Cdr2 pump inh,Cdr1 pump inh
O=C(Nc1nccs1)c1cc(-c2ccccc2)nc2ccccc12,10.8*,103.0,28.2,-1.0,101.0,3.8,/,/,/,103.4,-0.1,101.5,0.3
CCc1ccc(Nc2n[n+](-c3ccccc3)c(-c3c(Cl)cccc3Cl)s2)cc1,0.0,105.0,/,9.0,133.0,/,/,/,/,/,/,/,/
CCCCCc1cc(=O)oc2c(C(CCN3CCCC(C)C3)c3ccc(N(C)C)cc3)c(OC)cc(OC)c12 (centres undefined),1.0*,116.0,/,50.0*,149.0*,/,178.0,39.0,110.0,100.0,-0.1,151.2,0.1
COc1ccc(-c2cc(C(=O)Nc3cc(S(=O)(=O)N4CCOCC4)ccc3N3CCOCC3)c3ccccc3n2)cc1,0.8*,104.0,2.0,5.0,100.0,4.3,/,/,/,112.7,0.1,124.8,0.0
COC(=O)c1[nH]c2cc(OC)ccc2c1N,0.2,18.0*[inhibitor],0.0,-43.0,30.0*[inhibitor],0.0,109.0,7.0,102.0,/,/,/,/
COC(=O)C1=C(C)OC(N)=C(C#N)C1c1c(C)nn(C)c1C (centres undefined),6.5*,104.0,5.0,1.0,102.0,1.8,/,/,/,96.2,0.0,107.2,-0.1
Cc1ccc(NC(=O)c2ccc(NCCN)c([N+](=O)[O-])c2)cc1,-0.1,103.0,-2.5,-1.0,109.0,-0.5,/,/,/,/,/,/,/
O=C(N/N=C/c1ccncc1)c1cccc(N/N=C/c2ccncc2)c1,0.1,98.0,1.7,-1.0,100.0,-0.1,/,/,/,/,/,/,/
Nc1nonc1-n1nnc(C(=O)N/N=C/c2ccc(O)cc2)c1COc1ccc(F)cc1,-0.1,98.0,/,-1.0,97.0,/,/,/,/,95.3,-0.3,97.2,-0.1
O=C(N/N=C/c1ccccc1F)c1ccccc1OCc1ccccc1,-0.1,100.0,/,0.0,89.0,/,/,/,/,/,/,/,/
O=C(NC(=S)N1CCN(Cc2ccc3c(c2)OCO3)CC1)c1ccc(Cl)cc1,27.7*,104.0,5.5,55.0*,121.0,1.5,106.0,4.0,105.0,103.4,-0.1,110.3,0.1
CCc1ccc(C2=NN(S(C)(=O)=O)C(c3cccs3)C2)cc1 (centres undefined),3.0*,12.0*[inhibitor],2.4,/,/,0.6,93.0,3.0,93.0,125.1,0.8,151.0,1.2
CCCCCCCCCC[N+](C)(C)CC/C=C1/c2ccccc2Sc2ccc(Cl)cc21,1.8*,108.0,/,147.0*,291.0*,/,321.0*,172.0*,115.0,98.2,0.0,116.4,0.0
COc1cc(/C=C(\C#N)C(=O)Nc2cccc3ncccc23)cc(OC)c1OC,3.4*,108.0,58.0,25.0,132.0,0.6,/,/,/,98.3,-0.2,118.0,0.0
CC(C)(C)OC(=O)C[C@H]1C/C=C\C[C@H](CC(=O)NCCO)C(=O)N[C@@H](c2ccccc2)COC1=O,0.0,/,/,/,/,/,/,/,/,/,/,/,/
Cc1cc(Cl)ccc1NNC(=O)c1cccs1,-0.1,77.0,/,-29.0,78.0,/,/,/,/,/,/,/,/
COC(=O)c1ccccc1C(=O)c1ccc2c(c1)NC(=O)CO2,0.0,86.0,0.1,-8.0,87.0,-0.3,/,/,/,/,/,/,/
COc1ccc(-c2nsc3c(N4CCN(S(=O)(=O)c5ccccc5F)CC4)ncnc23)cc1,-0.2,71.0*[inhibitor],-8.9,-14.0,80.0,-1.6,101.0,-5.0,100.0,/,/,/,/
c1cc2c(cc1C1CCCCC1)c1c3n2CCCNC3CCC1 (centres undefined),95.4*,93.0,-14.3,18.0,165.0*,-1.4,157.0,25.0,104.0,99.7,-0.1,98.7,0.0
O=C1Nc2cc(C(=O)N3CCOCC3)ccc2SC1N1CCOCC1 (centres undefined),18.8*,/,9.8,/,/,0.2,/,/,/,95.3,-0.3,107.8,0.1
CC(=O)OC(C(=O)NC1CCCCC1)c1ccccc1Cl (centres undefined),0.0,97.0,4.4,-4.0,101.0,0.8,/,/,/,/,/,/,/
COc1ccc(-c2cc(C(=O)NCCN3CCOCC3)c3ccccc3n2)c(OC)c1,-0.1,105.0,1.4,5.0,104.0,0.9,/,/,/,85.7,-0.6,99.3,0.2
CCN1/C(=C/c2ccc3cc(C)ccc3[n+]2CC)Sc2ccccc21,3.0*,68.0,+,-7.0,14.0*[inhibitor],/,39.0,-26.0,81.0,/,4.9,143.4,1.7
O=C(CSc1nc2cc(S(=O)(=O)N3CCOCC3)ccc2o1)Nc1c(F)cccc1F,0.1,99.0,-1.9,-9.0,94.0,-0.7,/,/,/,/,/,/,/
CCOc1ccc2ccccc2c1/C=N/NC(=O)CNC(=O)Cc1ccccc1,0.1,118.0,10.2,-1.0,108.0,1.6,/,/,/,/,/,/,/
